The source made the active and inactive calls. The calls are words filed in the database; no cut-off is given here.
Tests used:
[1] = biological target: T1, Topoisomerase I (Bos taurus) (UniProt Q2HPH0); assay: Inhibition of calf thymus topoisomerase 1-mediated relaxation of supercoiled pBR322 assessed as increase in cleavable complex level after 15 mins using ethidium bromide staining by UV transilluminator analysis
T1 sequence (whole entry): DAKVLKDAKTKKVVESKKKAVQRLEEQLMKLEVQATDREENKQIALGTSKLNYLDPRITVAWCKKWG
Outline: (§1)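 Topo I with DNA was reacted with compound at 37 °C for 15 min. Reactions were stopped with SDS (0.5% final), then 6× loading buffer (0.1 mM EDTA, 7% glycerol, 0.01% xylene cyanol FF, 0.01% bromophenol blue) was added. Products were separated by gel. Compound concentrations were 1, 10 and 50 µM, and a topo I plus DNA sample without drug served as reference.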

[2] = biological target: T1, Topoisomerase I (Bos taurus); assay: Inhibition of calf thymus topoisomerase 1-mediated relaxation of supercoiled pBR322 at 10 uM after 15 mins using ethidium bromide staining by UV transilluminator analysis; outline: as §1
HCT-116 = assay: Cytotoxicity against human HCT116 cells after 3 days by MTT assay; type: functional, cell-based; conditions: HCT-116, 72 h
Outline: (§2)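 After 3 days, MTT (5 mg/mL solution) was added and plates incubated a further 4 h. Formazan was dissolved in DMSO and absorbance read at 570 nm. Survival expressed as percentage of untreated control wells.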

A549 = assay: Cytotoxicity against human A549 cells after 3 days by MTT assay; type: functional, cell-based; conditions: A549, 72 h; outline: as §2
MDA-MB-435 = assay: Cytotoxicity against human MDA-MB-435 cells after 3 days by MTT assay; type: functional, cell-based; conditions: MDA-MB-435, 72 h; outline: as §2
[3] = biological target: T1, Topoisomerase I (Bos taurus); assay: Inhibition of calf thymus topoisomerase 1-mediated relaxation of supercoiled pBR322 assessed as formation of nicked DNA at 1 to 50 uM after 15 mins using ethidium bromide staining by UV transilluminator; outline: as §1

SMILES	inhibition [1]	inhibition [2]	IC50 (HCT-116)	IC50 (A549)	IC50 (MDA-MB-435)	topoisomerase I inhibition (qualitative call) [2]	inhibition [3]
CC[C@@]1(O)C(=O)OCc2c1cc1n(c2=O)Cc2cc3ccccc3nc2-1	Dose-dependent effect	Active	–	–	–	–	–
CCC1(O)CC(=O)OCc2c1cc1n(c2=O)Cc2c-1nc1ccc(OC)cc1c2C1CCCC1 (racemic)	–	–	71.4 nM	730 nM	41.5 nM	Active	–
CCC1(O)CC(=O)OCc2c1cc1n(c2=O)Cc2c-1nc1ccc(OC)cc1c2C1CCCCC1 (racemic)	–	–	118 nM	657 nM	76.1 nM	–	–
CCC1(O)CC(=O)OCc2c1cc1n(c2=O)Cc2c-1nc1ccc(OC)cc1c2C(=O)C1CC1 (racemic)	–	–	5.93 nM	2480 nM	48.2 nM	–	–
CCC1(O)CC(=O)OCc2c1cc1n(c2=O)Cc2c-1nc1ccc(OC)cc1c2C(=O)C1CCCC1 (racemic)	Dose-dependent effect	–	2.17 nM	430 nM	< 1 nM	Active	Active
CCC1(O)CC(=O)OCc2c1cc1n(c2=O)Cc2c-1nc1ccc(OC)cc1c2C(=O)C1CCCCC1 (racemic)	–	–	446 nM	669 nM	< 1 nM	–	–
CCC(=O)c1c2c(nc3ccc(OC)cc13)-c1cc3c(c(=O)n1C2)COC(=O)CC3(O)CC (racemic)	–	–	56 nM	8960 nM	63.3 nM	–	–
CCCC(=O)c1c2c(nc3ccc(OC)cc13)-c1cc3c(c(=O)n1C2)COC(=O)CC3(O)CC (racemic)	–	–	268 nM	14100 nM	198 nM	–	–
CCCCC(=O)c1c2c(nc3ccc(OC)cc13)-c1cc3c(c(=O)n1C2)COC(=O)CC3(O)CC (racemic)	–	–	277 nM	7030 nM	198 nM	–	–
CCCCCCC(=O)c1c2c(nc3ccc(OC)cc13)-c1cc3c(c(=O)n1C2)COC(=O)CC3(O)CC (racemic)	–	–	317 nM	478 nM	133 nM	Active	–
CCC1(O)CC(=O)OCc2c1cc1n(c2=O)Cc2c-1nc1ccc(OC)cc1c2C(=O)C(C)C (racemic)	–	–	404 nM	2270 nM	21.6 nM	–	–
CCC1(O)CC(=O)OCc2c1cc1n(c2=O)Cc2c-1nc1ccc(OC)cc1c2C(=O)c1ccco1 (racemic)	Dose-dependent effect	–	294 nM	< 1 nM	2.18 nM	Active	Active
CCC1(O)CC(=O)OCc2c1cc1n(c2=O)Cc2c-1nc1ccc(OC)cc1c2C(=O)c1cccs1 (racemic)	–	–	2190 nM	607 nM	1610 nM	Active	–
CCC1(O)CC(=O)OCc2c1cc1n(c2=O)Cc2c-1nc1ccc(OC)cc1c2C(=O)c1ccccc1 (racemic)	–	–	2940 nM	1770 nM	2210 nM	–	–
CCC1(O)CC(=O)OCc2c1cc1n(c2=O)Cc2c-1nc1ccc(OC)cc1c2C(=O)c1ccc(Cl)cc1 (racemic)	–	–	3020 nM	665 nM	2090 nM	–	–
CCC1(O)CC(=O)OCc2c1cc1n(c2=O)Cc2c-1nc1ccc(OC)cc1c2C(=O)c1ccc(F)cc1 (racemic)	–	–	13100 nM	7790 nM	15900 nM	–	–
CCC1(O)CC(=O)OCc2c1cc1n(c2=O)Cc2c-1nc1ccc(OC)cc1c2C(=O)c1ccc(C)cc1 (racemic)	–	–	8170 nM	3390 nM	7170 nM	–	–
CCC1(O)CC(=O)OCc2c1cc1n(c2=O)Cc2c-1nc1ccc(OC)cc1c2C(=O)c1ccc(C(F)(F)F)cc1 (racemic)	–	–	1910 nM	625 nM	1480 nM	Active	–
CCC1(O)CC(=O)OCc2c1cc1n(c2=O)Cc2c-1nc1ccc(OC)cc1c2C(=O)c1ccc(OC)cc1 (racemic)	–	–	2070 nM	9250 nM	16300 nM	–	–
CCC1(O)CC(=O)OCc2c1cc1n(c2=O)Cc2c-1nc1ccc(OC)cc1c2C(=O)c1cc(C)cc(C)c1 (racemic)	–	–	26300 nM	48000 nM	> 100000 nM	–	–
CCC1(O)CC(=O)OCc2c1cc1n(c2=O)Cc2c-1nc1ccc(OC)cc1c2C(=O)c1ccc2ccccc2c1 (racemic)	–	–	22800 nM	> 100000 nM	> 100000 nM	–	–
CC[C@@]1(O)C(=O)OCc2c1cc1n(c2=O)Cc2cc3c(CN(C)C)c(O)ccc3nc2-1 [TOPOTECAN]	–	–	1100 nM	3160 nM	448 nM	–	–
